Here are results for 15 compounds from ChEMBL document CHEMBL5104201, “Prodrugs of a 1-Hydroxy-2-oxopiperidin-3-yl Phosphonate Enolase Inhibitor for the Treatment of ENO1-Deleted Cancers” (J Med Chem, 2022).

A word on the IC50: it is the midpoint of a concentration-inhibition curve.

Data set [1] can be described thus: Metabolic stability of the compound in human serum over 12 hrs by 31P-NMR analysis. The format is ADME, cell-free. The procedure, abridged:
(§1)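 Prodrug dissolved in DMSO and added to 80% human serum/plasma with 20% D2O, final 2 mM unless stated otherwise. Samples held at 37 °C between timepoints. Read by 31P NMR (CPD, 500 scans), with 1H–31P HSQC where applicable. Peaks integrated and normalised to the phosphate peak at 0 ppm.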

Data set [2] relates to Panel NCI-60 (60 carcinoma cell lines). Briefly: Cytotoxicity against human NCI-60 cells assessed as reduction in cell viability at 10 uM incubated for […]. The format is functional. The procedure, abridged: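 NCI DTP one-dose screen: single 10 μM dose, […], across the 60-line panel (some lines absent when unavailable). Cells kept in RPMI 1640 with 5% FBS and 2 mM L-glutamine, seeded at 5000–40,000 cells/well by doubling time. Percent growth given relative to drug-free untreated control and to cell number at time zero.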

A short description of data set [3]: Cytotoxicity against human LN-319 cells expressing ENO1 assessed as cell growth inhibition incubated for 6 days by cystal violet staining based analysis. In kind it is functional. The conditions noted are these: LN-319, 144 h.
The nature of data set [4]: Metabolic stability of the compound in human serum measured over 366 hrs by 31P-NMR analysis. In kind it is ADME, cell-free. The procedure, abridged: as §1
The nature of data set [5]: Metabolic stability of the compound in human serum measured over 16 hrs by 31P-NMR analysis. The format is ADME, cell-free. The procedure, abridged:
as §1

Data set [6] is described as follows: Metabolic stability of the compound in human serum measured over 9 hrs by 31P-NMR analysis. In kind it is ADME, cell-free. The procedure, abridged:
as §1

Data set [7] in a line: Stability of compound in phosphate buffer at pH 7 incubated for 3 hrs. In kind it is physicochemical. The conditions noted are these: pH 7, 3 h. An outline of the steps:
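Stability followed by 31P NMR in 5 mM phosphate-buffered D2O at pH 7.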

Data set [8] in a line: Stability of compound in human serum incubated for 72 hrs by 31P-NMR analysis. The format is ADME, cell-free. An outline of the steps:
as §1

Data set [9] in a line: Stability of compound in human plasma incubated for 3 hrs by 31P-NMR analysis. The format is ADME, cell-free. An outline of the steps: as §1
Data set [10] in a line: Stability of compound in culture media incubated for 72 hrs by 31P-NMR analysis. In kind it is physicochemical. An outline of the steps:
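Prodrug (final 2 mM unless stated otherwise) in 80% DMEM with 20% D2O, kept at 37 °C between timepoints. Species followed by 31P NMR (CPD, 500 scans).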

A short description of data set [11]: Prodrug conversion in human plasma assessed as (1-hydroxy-2-oxopiperidin-3-yl) phosphonic acid formation measured after 3 hrs by 31P-NMR analysis. The format is ADME, cell-free. The procedure, abridged: as §1

SMILES strings stand for the structures.

With `CC(C)(C)C(=O)OCOP(=O)(OCOC(=O)C(C)(C)C)C1CCCN(O)C1=O` (configuration not stated), in data set [1], the Stability result was “Unstable”. Besides, the Activity in data set [2] was found to be 7.1%.
Consider `O=C1C(P(=O)(O)O)CCCN1O` (configuration not stated), for which the IC50 in data set [3] was determined as 3000 µM.
Regarding `CC(C)(C)C(=O)OCOP(=O)(NCc1cccc(F)c1)C1CCCN(O)C1=O` (configuration not stated), the IC50 in data set [3] worked out at 2.38 µM.
For `CCCCCCCCCCCCNP(=O)(O)C1CCCN(O)C1=O` (configuration not stated), the IC50 in [3] was over 100 µM.
Consider `CC(C)(C)C(=O)OCOP(N)(=O)C1CCCN(O)C1=O` (configuration not stated), for which, in [3], the IC50 was 426 µM.
`CNP(=O)(OCOC(=O)C(C)(C)C)C1CCCN(O)C1=O` (configuration not stated): the IC50 in data set [3] was 5.4 µM.
As for `CCCCCCCCCCCCCCCCOCCCOP(=O)(O)C1CCCN(O)C1=O` (configuration not stated), in data set [2], the Activity came out at 14%.
`N#CCOP(=O)(OC#N)C1CCCN(O)C1=O` (configuration not stated): in data set [3], the IC50 is over 100 µM.
With `CN(C)P(=O)(OCOC(=O)C(C)(C)C)C1CCCN(O)C1=O` (configuration not stated), the IC50 in [3] was found to be 12.9 µM.
Turning to `CC(C)OC(=O)[C@H](C)NP(=O)(Oc1ccccc1)C1CCCN(O)C1=O` (some centres not stated), the Stability entry in [4], in data set [5] and in data set [6] was “Stable” each time.
Consider `CC(C)OC(=O)[C@H](C)NP(=O)(N[C@@H](C)C(=O)OC(C)C)C1CCCN(O)C1=O` (some centres not stated), for which the IC50 in [3] is over 100 µM.
On the same count and under the same terms, then `N#CCOP(=O)(NCc1ccccc1)C1CCCN(O)C1=O` (configuration not stated), with 0.775 µM.
On to `O=C1C(P(=O)(NCc2ccccc2)Oc2ccc(F)cc2)CCCN1O` (configuration not stated), for which the IC50 in data set [3] is over 100 µM.
In the case of `CC(C)C(=O)ON1CCCC(P2(=O)OCc3ccccc3O2)C1=O` (configuration not stated), the Stability entry is listed as “Stable” in data set [7], “Stable” in data set [8], “Unstable” in [9] and “Stable” in data set [10]. The Drug metabolism result in data set [11] is “Metabolite_Detected”.
Take `O=C1C(P(=O)(NCc2ccccc2)OCOC(=O)N2CCC(N3CCCCC3)CC2)CCCN1O` (configuration not stated): the IC50 in data set [3] is over 100 µM.
